Experimental data gathered from unrelated publications.
Protocols differ between the studies behind these lines.
Target: MAP/microtubule affinity-regulating kinase 3 (MARK3, Homo sapiens, UniProt P27448)

Cc1noc([C@H]2C[C@@H](c3ccc(C(F)(F)F)cc3)CN(C(=O)N3CCS(=O)(=O)C3)C2)n1
remaining binding (cell-free assay; competition with immobilised ligand; 1 µM): 100%

O=C(Nc1c[nH]nc1C(=O)NC1CCNCC1)c1cc(F)cc(F)c1
remaining binding (binding; competition with immobilised ligand; 1 µM): 100%

c1cnn2ncc(-c3ccnc(N4CCC45COC5)n3)c2c1
remaining binding (binding; 1 µM): 100%

C[C@H](c1cccc(C#N)c1)n1cc(Cl)cc(C(N)=O)c1=N
remaining binding (cell-free assay; competition with immobilised ligand; 1 µM): 100%

FC(F)(F)Oc1cccc(-c2cnc3ccc(-c4ccncc4)nn23)c1
remaining binding (cell-free assay; competition with immobilised ligand; 5 µM): 97%

CNC(=O)[C@@H]1CC[C@@H](n2c(-c3ccc4cnccc4c3)nc3ccc(C(=O)NCc4cccc(C(N)=O)c4)cc32)C1
remaining binding (binding; competition with immobilised ligand; 1 µM): 59%

C[C@H](c1ccc(F)cc1)N(Cc1cccc(C(=O)O)c1)C(=O)c1cnc2ccccc2c1
remaining binding (cell-free assay; competition with immobilised ligand; 1 µM): 100%

C[C@H]1CCN(c2nccc(-c3cnn4ncccc34)n2)C1
remaining binding (binding; 1 µM): 92%

O=C(NCCCN1CCOCC1)c1ccc(Nc2nccc(-c3cc4ccccc4s3)n2)cc1
remaining binding (binding; competition with immobilised ligand; 1 µM): 100%

O=C(O)[C@H]1[C@H](Cn2nnc3ccccc3c2=O)CC[C@@H]1C(=O)c1ccc(OCCC2CCOCC2)cc1
remaining binding (cell-free assay; competition with immobilised ligand; 1 µM): 100%

CC1CCCN1c1nccc(-c2cnn3ncccc23)n1 (stereo not shown)
remaining binding (binding; 1 µM): 100%

O=C(c1ccc(Nc2ncc(Cl)c(-c3cc4ccccc4s3)n2)cc1)N1CCC(N2CCCC2)CC1
remaining binding (binding; competition with immobilised ligand; 1 µM): 100%

C[C@@H]1CN(c2ccc3ncc(-c4ccc5[nH]nc(C6CC6)c5c4)n3n2)C[C@H](C)O1
remaining binding (binding; competition with immobilised ligand; 0.5 µM): 100%

N[C@@H]1CCN(c2nccc(-c3cnn4ncccc34)n2)C1
remaining binding (binding; 1 µM): 100%

Cc1c(C(=O)O)cc(-c2ccc(C3CCNCC3)cc2)c2ccc(-c3ccc(C(F)(F)F)cc3)cc12
remaining binding (binding; competition with immobilised ligand; 1 µM): 100%

N#Cc1ccccc1CSc1nnc2c(n1)[nH]c1ccccc12
remaining binding (binding; competition with immobilised ligand; 10 µM): 93%
